The target in experiment [1] is human fetal muscle AChR (α1β1γδ) in TE671 cells (Homo sapiens, UniProt P02708+P07510+P11230+Q07001). In kind it is cell-based.
In experiment [2] the target is Torpedo AChR ion channel ([3H]18-MC site) (Tetronarce californica, UniProt P02710+P02712+P02714+P02718). It counts as binding. The following applies: for nH / ΔG / Ki: [3H]18-MC; for ΔG: 298K.
The target in experiment [3] is T1, Torpedo AChR (Tetronarce californica, UniProt P02710+P02712+P02714+P02718). Briefly: biochemical. It counts as binding. Particulars: for apparent nH: [3H]cytisine binding enhancement; for fractional occupancy (θ): calculated with Eq. (2).
T1 sequence (P02710 25-461): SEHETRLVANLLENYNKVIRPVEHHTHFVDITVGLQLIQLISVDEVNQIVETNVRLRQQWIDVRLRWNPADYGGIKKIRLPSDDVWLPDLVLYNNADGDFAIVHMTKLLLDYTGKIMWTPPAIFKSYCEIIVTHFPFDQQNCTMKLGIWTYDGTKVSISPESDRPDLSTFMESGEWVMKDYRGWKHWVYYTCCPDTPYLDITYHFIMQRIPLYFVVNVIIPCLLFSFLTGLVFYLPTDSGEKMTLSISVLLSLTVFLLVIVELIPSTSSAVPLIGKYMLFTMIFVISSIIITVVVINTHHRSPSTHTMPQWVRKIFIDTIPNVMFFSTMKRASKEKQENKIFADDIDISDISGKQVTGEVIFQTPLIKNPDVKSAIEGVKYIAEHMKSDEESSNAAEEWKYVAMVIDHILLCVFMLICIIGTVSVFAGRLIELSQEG
T1 sequence (P02712 25-493): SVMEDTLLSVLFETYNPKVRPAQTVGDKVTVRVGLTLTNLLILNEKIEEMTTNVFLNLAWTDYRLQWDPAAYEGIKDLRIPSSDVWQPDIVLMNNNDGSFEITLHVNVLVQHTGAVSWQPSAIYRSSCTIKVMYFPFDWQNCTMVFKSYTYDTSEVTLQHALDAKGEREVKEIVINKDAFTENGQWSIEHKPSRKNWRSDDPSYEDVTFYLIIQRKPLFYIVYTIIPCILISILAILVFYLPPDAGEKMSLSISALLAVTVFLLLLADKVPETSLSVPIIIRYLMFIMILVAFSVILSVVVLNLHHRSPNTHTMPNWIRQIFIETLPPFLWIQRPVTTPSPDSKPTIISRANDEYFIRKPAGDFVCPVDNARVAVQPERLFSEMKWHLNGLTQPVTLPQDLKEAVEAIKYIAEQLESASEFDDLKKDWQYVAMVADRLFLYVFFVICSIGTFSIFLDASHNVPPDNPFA
T1 sequence (P02714 18-506): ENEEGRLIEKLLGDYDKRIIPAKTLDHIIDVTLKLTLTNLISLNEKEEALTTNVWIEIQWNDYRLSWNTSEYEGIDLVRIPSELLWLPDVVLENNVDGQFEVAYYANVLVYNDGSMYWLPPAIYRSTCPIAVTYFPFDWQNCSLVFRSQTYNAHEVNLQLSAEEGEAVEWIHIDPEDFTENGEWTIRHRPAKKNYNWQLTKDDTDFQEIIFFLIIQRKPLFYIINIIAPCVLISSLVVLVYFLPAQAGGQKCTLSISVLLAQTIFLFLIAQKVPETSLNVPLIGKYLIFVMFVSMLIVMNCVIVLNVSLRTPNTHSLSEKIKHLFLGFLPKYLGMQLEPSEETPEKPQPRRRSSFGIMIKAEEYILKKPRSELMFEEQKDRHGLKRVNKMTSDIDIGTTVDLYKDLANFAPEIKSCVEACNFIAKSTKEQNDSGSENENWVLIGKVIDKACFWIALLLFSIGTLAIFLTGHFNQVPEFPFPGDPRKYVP
T1 sequence (P02718 22-522): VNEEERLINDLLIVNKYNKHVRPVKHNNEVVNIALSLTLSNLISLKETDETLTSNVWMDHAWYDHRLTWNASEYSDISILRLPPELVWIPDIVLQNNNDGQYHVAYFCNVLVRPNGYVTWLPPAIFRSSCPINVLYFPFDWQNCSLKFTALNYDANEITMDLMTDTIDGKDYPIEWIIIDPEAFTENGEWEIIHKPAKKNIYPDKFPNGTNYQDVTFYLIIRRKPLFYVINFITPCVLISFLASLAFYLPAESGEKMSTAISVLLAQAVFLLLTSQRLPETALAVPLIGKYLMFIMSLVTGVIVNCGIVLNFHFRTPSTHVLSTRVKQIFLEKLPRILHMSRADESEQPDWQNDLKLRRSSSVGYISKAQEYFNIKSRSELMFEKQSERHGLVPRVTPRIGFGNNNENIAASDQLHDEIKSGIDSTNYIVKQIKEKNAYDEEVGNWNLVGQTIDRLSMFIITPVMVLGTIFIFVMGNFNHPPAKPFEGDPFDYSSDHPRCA
Another experiment deals with α3β4 AChR. The following applies: cited from earlier work.
Experiment [4] addresses Torpedo AChR. The following applies: cited from earlier work.
For experiment [5], the target named is T1, Torpedo AChR. Briefly: Equilibrium binding of [3H]18-MC to Torpedo AChR native membranes. The essentials: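 [3H]18-MC plus unlabelled ligand was added at 0.07–1.2 μM for 2 h at RT, then filtered. Nonspecific binding was measured with 100 μM unlabelled ligand. Kd was taken from the Rosenthal-Scatchard slope and sites/AChR from its x-intercept.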
Experiment [6] has as its target Torpedo AChR ion channel ([3H]TCP site) (Tetronarce californica, UniProt P02710+P02712+P02714+P02718). Nature of the experiment: [3H]TCP competition binding to Torpedo AChRs in different conformational states. Particulars: for Ki / nH / ΔG: [3H]TCP; for ΔG: 298K.
The target of experiment [7] is Torpedo AChR ion channel ([3H]ibogaine site) (Tetronarce californica, UniProt P02710+P02712+P02714+P02718). Briefly: [3H]ibogaine competition binding to Torpedo AChRs.
Torpedo AChR ion channel ([3H]ibogaine site), sequence (P02710 25-461): as the sequence (P02710 25-461) above
Torpedo AChR ion channel ([3H]ibogaine site), sequence (P02712 25-493): as the sequence (P02712 25-493) above
Torpedo AChR ion channel ([3H]ibogaine site), sequence (P02714 18-506): as the sequence (P02714 18-506) above
Torpedo AChR ion channel ([3H]ibogaine site), sequence (P02718 22-522): as the sequence (P02718 22-522) above
In experiment [8] the target is T2, Torpedo AChR (immobilized) (Tetronarce californica, UniProt P02710+P02712+P02714+P02718). Nature of the experiment: Binding kinetics by non-linear chromatography on CMAC-Torpedo AChR column. The following applies: for Kd: Ka; for koff: 20 °C; for ΔG^20: Eq. (4); for kon: kon=koff·Ka.
T2 sequence (P02718 22-522): as above
T2 sequence (P02712 25-493): as the sequence (P02712 25-493) above
T2 sequence (P02714 18-506): as the sequence (P02714 18-506) above
T2 sequence (P02710 25-461): as the sequence (P02710 25-461) above
Experiment [9] has as its target T2, Torpedo AChR (immobilized). Briefly: Thermodynamic parameters by non-linear chromatography. It counts as binding. Particulars: for Ea (drug dissociation): Arrhenius plot; for ΔG^20: Eq. (8), 293K; for ΔH^+: Eq. (10); for ΔH°: van't Hoff 10-25 °C.
The test system of the next experiment is α4β2 AChR. Particulars: read-out: inhibitory potency; cited from earlier work.
Experiment [10] deals with Torpedo AChR. The following applies: cited from earlier work. The source holds these as a separate data set.
The target of a further experiment is AChR. The following applies: cited from earlier work.
Setting [11] is: 5 min pre-incubation IC50 comparison.
[12] abbreviates: epibatidine treated column (desensitized state).
The mark [13] stands for this setting: α-BTx treated column (resting state).

Consider 9 compounds from paper PMC3787694 (Biochimica et biophysica acta, 2010).

Structures can show the parent of a compound that is named as a salt. Where two headings read alike, the source gives them in different places.

Torpedo AChR ion channel ([3H]TCP site), sequence (P02710 25-461): as above
Torpedo AChR ion channel ([3H]TCP site), sequence (P02712 25-493): as the sequence (P02712 25-493) above
Torpedo AChR ion channel ([3H]TCP site), sequence (P02714 18-506): as the sequence (P02714 18-506) above
Torpedo AChR ion channel ([3H]TCP site), sequence (P02718 22-522): as the sequence (P02718 22-522) above
Torpedo AChR ion channel ([3H]18-MC site), sequence (P02710 25-461): as the sequence (P02710 25-461) above
Torpedo AChR ion channel ([3H]18-MC site), sequence (P02712 25-493): as the sequence (P02712 25-493) above
Torpedo AChR ion channel ([3H]18-MC site), sequence (P02714 18-506): as the sequence (P02714 18-506) above
Torpedo AChR ion channel ([3H]18-MC site), sequence (P02718 22-522): as the sequence (P02718 22-522) above
human fetal muscle AChR (α1β1γδ) in TE671 cells, sequence (P02708 21-457): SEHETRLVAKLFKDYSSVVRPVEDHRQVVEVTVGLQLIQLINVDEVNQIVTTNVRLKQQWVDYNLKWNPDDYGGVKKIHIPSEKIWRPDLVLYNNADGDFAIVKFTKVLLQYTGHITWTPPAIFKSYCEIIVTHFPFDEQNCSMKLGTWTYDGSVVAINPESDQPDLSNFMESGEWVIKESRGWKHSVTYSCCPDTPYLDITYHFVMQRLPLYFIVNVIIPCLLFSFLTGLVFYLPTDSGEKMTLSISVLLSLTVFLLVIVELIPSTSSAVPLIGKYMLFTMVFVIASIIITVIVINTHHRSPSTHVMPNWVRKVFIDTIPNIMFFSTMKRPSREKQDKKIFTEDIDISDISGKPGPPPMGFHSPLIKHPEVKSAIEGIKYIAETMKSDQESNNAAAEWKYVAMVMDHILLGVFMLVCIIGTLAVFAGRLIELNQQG
human fetal muscle AChR (α1β1γδ) in TE671 cells, sequence (Q07001 22-517): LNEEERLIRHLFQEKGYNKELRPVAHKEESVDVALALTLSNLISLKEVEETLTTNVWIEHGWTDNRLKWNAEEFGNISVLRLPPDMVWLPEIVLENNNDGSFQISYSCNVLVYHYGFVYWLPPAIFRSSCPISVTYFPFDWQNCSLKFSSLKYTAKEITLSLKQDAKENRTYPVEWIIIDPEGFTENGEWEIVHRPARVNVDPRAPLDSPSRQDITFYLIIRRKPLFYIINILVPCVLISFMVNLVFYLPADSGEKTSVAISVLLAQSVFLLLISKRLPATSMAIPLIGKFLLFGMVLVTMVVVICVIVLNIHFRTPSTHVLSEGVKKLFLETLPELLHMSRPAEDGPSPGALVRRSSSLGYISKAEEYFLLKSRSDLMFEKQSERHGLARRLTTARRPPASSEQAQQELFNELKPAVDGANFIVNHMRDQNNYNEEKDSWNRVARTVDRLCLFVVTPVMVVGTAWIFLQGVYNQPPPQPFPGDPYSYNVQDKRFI
human fetal muscle AChR (α1β1γδ) in TE671 cells, sequence (P11230 24-501): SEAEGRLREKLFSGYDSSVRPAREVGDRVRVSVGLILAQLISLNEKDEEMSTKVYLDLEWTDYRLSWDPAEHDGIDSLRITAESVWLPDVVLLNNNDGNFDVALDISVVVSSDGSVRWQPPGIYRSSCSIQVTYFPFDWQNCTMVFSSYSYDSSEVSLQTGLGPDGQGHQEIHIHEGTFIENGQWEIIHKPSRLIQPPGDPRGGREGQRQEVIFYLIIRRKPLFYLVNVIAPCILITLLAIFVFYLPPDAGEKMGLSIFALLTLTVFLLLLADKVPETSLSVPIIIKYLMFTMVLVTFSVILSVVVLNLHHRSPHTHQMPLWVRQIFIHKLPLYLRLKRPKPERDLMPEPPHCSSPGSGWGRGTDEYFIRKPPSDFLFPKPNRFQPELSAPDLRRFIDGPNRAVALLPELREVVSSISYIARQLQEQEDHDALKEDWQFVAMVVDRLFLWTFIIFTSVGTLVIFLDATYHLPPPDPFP
human fetal muscle AChR (α1β1γδ) in TE671 cells, sequence (P07510 23-517): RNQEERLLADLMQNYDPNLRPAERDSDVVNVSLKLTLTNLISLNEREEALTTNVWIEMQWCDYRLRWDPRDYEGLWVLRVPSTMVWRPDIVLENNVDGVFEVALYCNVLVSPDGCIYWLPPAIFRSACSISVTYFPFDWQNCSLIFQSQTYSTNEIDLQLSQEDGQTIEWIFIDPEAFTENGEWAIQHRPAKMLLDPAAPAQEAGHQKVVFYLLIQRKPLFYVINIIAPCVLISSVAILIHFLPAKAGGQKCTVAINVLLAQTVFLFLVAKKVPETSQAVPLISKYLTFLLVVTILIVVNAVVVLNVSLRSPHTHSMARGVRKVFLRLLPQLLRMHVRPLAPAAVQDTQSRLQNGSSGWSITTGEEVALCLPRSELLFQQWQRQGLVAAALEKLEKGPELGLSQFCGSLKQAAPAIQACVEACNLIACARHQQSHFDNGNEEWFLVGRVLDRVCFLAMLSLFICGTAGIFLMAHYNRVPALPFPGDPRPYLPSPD

ibogaine: in [1] (pre-incubation 5 min), the “nH (Hill coefficient)” value stood at 2.00 ±0.29. Moreover, the nH amounted to 1.11 ±0.07 in [2] (desensitized/CCh-bound state) and 1.04 ±0.08 in experiment [2] (resting/α-BTx-bound state). The ΔG in [2] (desensitized/CCh-bound state) was -6.86 ± 0.048 kcal/mol; in experiment [2] (resting/α-BTx-bound state) it was -6.76 ± 0.048 kcal/mol. For the same compound, on Torpedo AChR [3], the “apparent nH” value was 0.99±0.22. Moreover, the IC50 in the experiment on α3β4 AChR is 220 nM.
For orientation: Kd means the concentration at which binding is half-saturated. As to `c1csc(C2(N3CCCCC3)CCCCC2)c1` [[^3H]TCP, [Piperidyl-3,4-^3H(N)]-(N-(1-(2 thienyl)cyclohexyl)-3,4-piperidine)], the Kd on Torpedo AChR [4] (desensitized state) is 250 nM; on Torpedo AChR [4] (resting state) it was 830 nM.
Take `[3H]c1cc([3H])c(=O)n2c1[C@H]1CNC[C@H](C1)C2` [[^3H]cytisine, [^3H]cytisine hydrochloride, reference compound]: the “fractional occupancy (θ)” value at Torpedo AChR [3] (bound to the desensitized AChR, 7.7 nM) was roughly 0.017%; on Torpedo AChR [3] (bound to the resting AChR, nH = 1, 7.7 nM), roughly 0.005%.
One may read the Ki as a dissociation constant, usually derived from enzyme kinetics or from competition with a known ligand. In general, EC50 refers to the concentration at which the effect is half-maximal. A high value points to a need for much substance. The koff is the rate constant with which the complex falls apart. For orientation: kon means a measure of how fast the partners come together. For the compound `COCC[C@H]1CC2CN3CCc4c([nH]c5ccccc45)[C@](C(=O)OC)(C2)[C@H]13` [18-MC, 18-methoxycoronaridine], the “increase of potency by longer pre-incubation periods” value in experiment [1] (4 or 24 h vs 5 min pre-incubation) is listed as roughly 2 fold. Also, the “fold more potent than PCP” value in experiment [1] (setting [11]) is roughly 4 fold. Further, the “fold more potent than ibogaine” value in experiment [1] (setting [11]) was roughly 2 fold. The entries for the “nH (Hill coefficient)” value in [1] (pre-incubation 5 min), in experiment [1] (pre-incubation 240 min) and in [1] (pre-incubation 1440 min) were 1.56 ±0.15, 1.90 ±0.20 and 1.61 ±0.13, respectively. The “manner of inhibition of hα1β1γδ AChR” value in experiment [1] (pre-treatment with 1, 10 and 100 μM) was “dose dependent and noncompetitive manner”. Further, the figures for the Kd (at Torpedo AChR [5]; in experiment [8] (setting [12]); in experiment [8] (setting [13])) were 230 ± 40 nM, 337 nM and 885 nM, respectively. Also, the Ki was found to be 170 ± 10 nM in experiment [6] (desensitized/CCh-bound state); 1400 ± 100 nM in experiment [6] (resting/α-BTx-bound state); 610 ± 80 nM in experiment [7]; 470 ± 30 nM in experiment [2] (desensitized/CCh-bound state); 1000 ± 100 nM in experiment [2] (resting/α-BTx-bound state). The “fold higher affinity in the desensitized AChR than in the resting AChR” value in experiment [6] ([3H]TCP binding site) is roughly 8 fold. Moreover, the nH was found to be 1.11 ±0.07 in [6] (desensitized/CCh-bound state); 0.89 ± 0.06 in experiment [6] (resting/α-BTx-bound state); 1.02 ±0.13 in experiment [7] ([3H]ibogaine, desensitized/CCh-bound state); 1.02 ±0.06 in experiment [2] (desensitized/CCh-bound state); 0.70 ± 0.05 in experiment [2] (resting/α-BTx-bound state). The ΔG in experiment [6] (desensitized/CCh-bound state) was -9.23 ± 0.024 kcal/mol; in experiment [6] (resting/α-BTx-bound state) it was -7.98 ± 0.048 kcal/mol; in experiment [7] ([3H]ibogaine, desensitized/CCh-bound state, 298K), -8.48 ± 0.072 kcal/mol; in [2] (desensitized/CCh-bound state), -8.63 ± 0.048 kcal/mol; in experiment [2] (resting/α-BTx-bound state) it was -8.2 ± 0.072 kcal/mol. In addition, in experiment [6] (both conformational states), the “inhibition of the specific binding of [3H]TCP” value was roughly 100%. Besides, in experiment [7] (both conformational states (so in the source)), the “inhibition of the specific binding of [3H]ibogaine” value is roughly 100%. Also, the “fold higher affinity for the desensitized AChR compared to the resting AChR” value in experiment [2] ([3H]18-MC competition) is given as roughly 2 fold. At Torpedo AChR [3], this compound yielded a half-maximal effective concentration (EC50) of 300 ± 100 nM. Moreover, on Torpedo AChR [3], the “fold more potent than ibogaine to induce AChR desensitization” value is given as roughly 90 fold. In addition, at Torpedo AChR [3], the “apparent nH” value is 0.81±0.20. Further, the dissociation rate constant (koff) was 0.077 ± 0.001 s⁻¹ in [8] (setting [12]) and 0.109 ± 0.005 s⁻¹ in experiment [8] (setting [13]). The “ΔG^20” value in [8] (setting [12]) is -8.68 ± 0.024 kcal/mol; in [8] (setting [13]), -8.1 ± 0.024 kcal/mol; in [9] (setting [12]) it was -8.68 ± 0.335 kcal/mol; in [9] (setting [13]), -8.13 ± 0.335 kcal/mol. In addition, the kon in experiment [8] (setting [12]) was found to be 228000 ± 3000 M⁻¹ s⁻¹; in experiment [8] (setting [13]) it was 123000 ± 2000 M⁻¹ s⁻¹. Besides, in [9] (desensitized AChR), the “enthalpic contribution relative to the entropic contribution” value is “more than 2 fold”. Moreover, the figures for the “−TΔS°” value in experiment [9] (setting [12]) and in [9] (setting [13]) were -2.68 ± 0.287 kcal/mol and -3.7 ± 0.263 kcal/mol, respectively. Further, the “Ea (drug dissociation)” value stood at 5.35 ± 0.359 kcal/mol in experiment [9] (setting [12]) and 3.92 ± 0.17 kcal/mol in experiment [9] (setting [13]). For the same compound, the “ΔH^+” value came out at 4.78 ± 0.359 kcal/mol in [9] (setting [12]) and 3.32 ± 0.17 kcal/mol in [9] (setting [13]). Also, the “ΔH°” value is -5.98 ± 0.263 kcal/mol in [9] (setting [12]) and -4.42 ± 0.263 kcal/mol in experiment [9] (setting [13]). The results for the IC50 in the experiment with α3β4 AChR and in the experiment on α4β2 AChR were 750 to 900 nM and greater than 20000 nM, respectively.
[^3H]Ibogaine: the Kd on Torpedo AChR [10] was 5400 nM.
On to `O=c1cccc2n1C[C@@H]1CNC[C@H]2C1` [cytisine], for which the inhibition constant Ki is 450 nM on AChR (desensitized state) and 1600 nM at AChR (resting state).
`Clc1ccc(C2CC3CCC2N3)cn1` (racemic) [(±)-epibatidine, reference compound]: in experiment [1] (agonist activation), the nH of activation amounted to 1.23 ±0.06.
As to “[^3H]18-Methoxycoronaridine [[^3H]18-MC]”, the stoichiometric ratio at Torpedo AChR [5] (desensitized/CCh-bound state) was found to be 0.86 ± 0.13 binding sites/AChR. For the same compound, at Torpedo AChR [5] (desensitized/CCh-bound state (1 mM CCh), Rosenthal-Scatchard plot), the dissociation constant Kd amounted to 230 nM.
`c1ccc(C2(N3CCCCC3)CCCCC2)cc1` [PCP, phencyclidine]: in [1] (pre-incubation 5 min), the “nH (Hill coefficient)” value is on record as 2.30 ±0.04. Also, in experiment [2] (desensitized/CCh-bound state), the Ki is 410 ± 30 nM, the nH amounted to 0.76 ± 0.03 and the ΔG is -8.7 ± 0.024 kcal/mol. Further, in [2] (resting/α-BTx-bound state), the affinity, expressed as Ki, was 730 ± 50 nM; the nH amounted to 0.88 ± 0.05; the ΔG is -8.37 ± 0.048 kcal/mol. Besides, the “inhibition of the specific binding of [3H]18-MC” value in [2] (both conformational states) is listed as roughly 100%.
